Laboratory results taken from ChEMBL document CHEMBL1149910, “2-(6-aryl-3(Z)-hexen-1,5-diynyl)anilines as a new class of potent antitubulin agents” (J Med Chem, 2008).
Calls of active or inactive are those of the source. No cut-off for these calls is given here.

Legend:
[1] = system: A549; assay: Cytotoxicity against human A549/ATCC cells; assay type: functional
Outline: (§1)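 Tested in the NCI in vitro antitumor screening protocol across a tumor cell line panel. GI₅₀ is the concentration producing a 50% reduction in cell growth.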

[2] = system: NCI/ADR-RES; assay: Cytotoxicity against human NCI/ADR-RES cells; assay type: functional; outline: as §1
[3] = system: HL-60; assay: Cytotoxicity against human HL60 cells; assay type: functional; outline: as §1
[4] = system: SK-OV-3; assay: Cytotoxicity against human SK-OV3 cells; assay type: functional; outline: as §1
[5] = system: MDA-MB-231; assay: Cell cycle arrest in human MDA-MB-231 cells assessed as accumulation of >4N cells at 9.0 uM after 72 hrs by flow cytometry; assay type: functional
Outline: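 MDA-MB-231/ATCC cells were grown in DMEM with 10% fetal bovine serum, […], 1% nonessential amino acids, penicillin and streptomycin at 37 °C in 5% CO₂. They were exposed to 3.6, 9.0, 18, 27 or 36 µM for 24 or 72 h, with colchicine as control. DNA content was then read by flow cytometry, and […] cells were scored.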

[6] = system: MDA-MB-231; assay: Cell cycle arrest in human MDA-MB-231 cells assessed as accumulation of 4N cells at 9.0 uM after 24 hrs by flow cytometry; assay type: functional
[7] = system: MDA-MB-231; assay: Cell cycle arrest in human MDA-MB-231 cells assessed as accumulation of >4N cells at 3.6 uM after 72 hrs by flow cytometry; assay type: functional
[8] = system: EKVX; assay: Cytotoxicity against human EKVX cells; assay type: functional; outline: as §1
[9] = system: MDA-MB-231; assay: Cell cycle arrest in human MDA-MB-231 cells assessed as accumulation at sub-G1 phase at 36.0 uM after 72 hrs by flow cytometry; assay type: functional
[10] = system: TK-10; assay: Cytotoxicity against human TK10 cells; assay type: functional; outline: as §1
[11] = system: SK-MEL-2; assay: Cytotoxicity against human SK-MEL2 cells; assay type: functional
Outline: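 Tested in the NCI in vitro antitumor screening protocol against human tumour cell lines.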

[12] = system: K562; assay: Cytotoxicity against human K562 cells; assay type: functional; outline: as §1
[13] = system: HOP-62; assay: Cytotoxicity against human HOP62 cells; assay type: functional; outline: as §1
[14] = system: MDA-MB-231; assay: Cell cycle arrest in human MDA-MB-231 cells assessed as accumulation of >4N cells at 27.0 uM after 24 hrs by flow cytometry; assay type: functional
[15] = system: SNB-19; assay: Cytotoxicity against human SNB19 cells; assay type: functional; outline: as §1
[16] = system: SF-295; assay: Cytotoxicity against human SF295 cells; assay type: functional; outline: as §1
[17] = system: MDA-MB-231; assay: Cell cycle arrest in human MDA-MB-231 cells assessed as accumulation of 2N cells at 3.6 uM after 24 hrs by flow cytometry; assay type: functional
[18] = system: MDA-MB-231; assay: Cell cycle arrest in human MDA-MB-231 cells assessed as accumulation of 2N cells at 18.0 uM after 72 hrs by flow cytometry; assay type: functional
[19] = system: MDA-MB-231; assay: Cell cycle arrest in human MDA-MB-231 cells assessed as accumulation of 4N cells at 3.6 uM after 72 hrs by flow cytometry; assay type: functional
[20] = system: T47D; assay: Cytotoxicity against human T47D cells; assay type: functional; outline: as §1
[21] = system: MDA-MB-231; assay: Cell cycle arrest in human MDA-MB-231 cells assessed as accumulation at sub-G1 phase at 36.0 uM after 24 hrs by flow cytometry; assay type: functional
[22] = system: K562; assay: Cell cycle arrest in human K562 cells assessed as accumulation at S phase at 50 uM after 24 hrs by flow cytometry; assay type: functional
Outline: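 K-562 human leukemia cells were grown in RPMI 1640 with 10% fetal calf serum, glutamine and penicillin/streptomycin at 37 °C in 5% CO₂. Cells were exposed to compound at 50 µM for 24 h, then pelleted and PBS-washed. They were fixed in ice-cold ethanol for 30 min, treated with 1 mg/mL RNase A at 37 °C for 30 min, and stained with propidium iodide and Triton X-100 for 30 min at room temperature in the dark. Per-phase and sub-G1 percentages came from flow cytometry gating.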

[23] = system: HCT-116; assay: Cytotoxicity against human HCT116 cells; assay type: functional; outline: as §1
[24] = system: MDA-MB-231 (Homo sapiens); assay: Induction of apoptosis in human MDA-MB-231 cells assessed as induction of caspase 9 activation at 36 uM after 72 hrs by colorimetric assay relative to control
[25] = system: RPMI-8226; assay: Cytotoxicity against human RPMI8226 cells; assay type: functional; outline: as §1
[26] = system: MDA-MB-231; assay: Cell cycle arrest in human MDA-MB-231 cells assessed as accumulation of 4N cells at 3.6 uM after 24 hrs by flow cytometry; assay type: functional
[27] = system: Hs-578T; assay: Cytotoxicity against human HS578T cells; assay type: functional; outline: as §1
[28] = system: MDA-MB-231; assay: Cell cycle arrest in human MDA-MB-231 cells assessed as accumulation of 4N cells at 27.0 uM after 72 hrs by flow cytometry; assay type: functional
[29] = system: OVCAR-8; assay: Cytotoxicity against human OVCAR8 cells; assay type: functional; outline: as §1
[30] = system: MDA-MB-231; assay: Cell cycle arrest in human MDA-MB-231 cells assessed as accumulation of 2N cells at 9.0 uM after 72 hrs by flow cytometry; assay type: functional
[31] = system: MDA-MB-231; assay: (§2) Cytotoxicity against human MDA-MB-231 cells; assay type: functional; outline: as §1
[32] = system: MDA-MB-231; assay: as §2; assay type: functional; outline: as §1; remark: listed apart in the source
[33] = system: MDA-MB-231; assay: Effect on microtubule depolymerization in human MDA-MB-231 cells at 36 uM after 2 hrs; assay type: functional, cell-based
Outline: (§3)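 MDA-MB-231/ATCC cells grown on glass coverslips (1 × 10⁴ cells) for 24 h, then exposed to 3.6, 9, 18, 27 or 36 µM at 37 °C for 2 h. Fixed in 4% paraformaldehyde, permeabilized with Triton X-100, and immunostained for α-tubulin and ninein with DAPI counterstain. Interphase microtubule networks compared with untreated cells by confocal microscopy.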

[34] = system: MDA-MB-231; assay: Effect on microtubule depolymerization in human MDA-MB-231 cells at 27 uM after 2 hrs; assay type: functional, cell-based; outline: as §3
[35] = system: MDA-MB-231; assay: Cell cycle arrest in human MDA-MB-231 cells assessed as accumulation of 4N cells at 27.0 uM after 24 hrs by flow cytometry; assay type: functional
[36] = system: MDA-MB-231; assay: Effect on microtubule depolymerization in human MDA-MB-231 cells at 18 uM after 2 hrs; assay type: functional, cell-based; outline: as §3
[37] = read-out: LC50 (the source's name)

Q: `Nc1ccccc1C#C/C=C\C#Cc1ccccc1C(F)(F)F` was tested. Which GI50 [1] did it give?
A: Its GI50 is 0.745 µM.

Q: What about the TGI [1] of the same compound?
A: Its TGI is 15.2 µM.

Q: What about the CC50 [1, 37] of the same compound?
A: The CC50 was 59.5 µM.

Q: And the GI50 [2]?
A: The GI50 was 0.249 µM.

Q: And the TGI [2]?
A: The TGI was 0.68 µM.

Q: What about the CC50 [2, 37] of the same compound?
A: The CC50 was 28.5 µM.

Q: And the GI50 [3]?
A: The GI50 was 0.358 µM.

Q: And the TGI [3]?
A: The TGI was over 100 µM.

Q: And the CC50 [3, 37]?
A: The CC50 was over 100 µM.

Q: And the GI50 [4]?
A: The GI50 was 0.888 µM.

Q: What about the TGI [4] of the same compound?
A: The TGI was 24.7 µM.

Q: And the CC50 [4, 37]?
A: The CC50 was 98.7 µM.

Q: And the Activity [5]?
A: Its Activity is 18%.

Q: And the Activity [6]?
A: Its Activity is 33.6%.

Q: What about the Activity [7] of the same compound?
A: The Activity was 10.3%.

Q: What about the GI50 [8] of the same compound?
A: Its GI50 is 0.358 µM.

Q: What about the TGI [8] of the same compound?
A: Its TGI is 12.4 µM.

Q: What about the CC50 [8, 37] of the same compound?
A: Its CC50 is 40.4 µM.

Q: What about the Activity [9] of the same compound?
A: The Activity was 69.3%.

Q: And the GI50 [10]?
A: The GI50 was 8.3 µM.

Q: What about the TGI [10] of the same compound?
A: The TGI was 27.9 µM.

Q: And the CC50 [10, 37]?
A: Its CC50 is 78.4 µM.

Q: What about the TGI [11] of the same compound?
A: The TGI was 26.5 µM.

Q: What about the CC50 [11, 37] of the same compound?
A: The CC50 was 67.2 µM.

Q: And the GI50 [12]?
A: Its GI50 is 1 µM.

Q: What about the TGI [12] of the same compound?
A: The TGI was 0.845 µM.

Q: And the CC50 [12, 37]?
A: The CC50 was 62.7 µM.

Q: And the GI50 [13]?
A: The GI50 was 0.77 µM.

Q: And the TGI [13]?
A: The TGI was 26.1 µM.

Q: And the CC50 [13, 37]?
A: Its CC50 is 69.5 µM.

Q: And the Activity [14]?
A: The Activity was 35.3%.

Q: And the GI50 [15]?
A: The GI50 was 11.3 µM.

Q: And the TGI [15]?
A: Its TGI is 39.9 µM.

Q: And the CC50 [15, 37]?
A: The CC50 was over 100 µM.

Q: What about the GI50 [16] of the same compound?
A: Its GI50 is 0.396 µM.

Q: And the TGI [16]?
A: Its TGI is 2.6 µM.

Q: What about the CC50 [16, 37] of the same compound?
A: The CC50 was 26.8 µM.

Q: And the Activity [17]?
A: Its Activity is 9.5%.

Q: What about the Activity [18] of the same compound?
A: The Activity was 7.1%.

Q: What about the Activity [19] of the same compound?
A: The Activity was 19.2%.

Q: What about the GI50 [20] of the same compound?
A: Its GI50 is 17 µM.

Q: What about the TGI [20] of the same compound?
A: Its TGI is 49.6 µM.

Q: What about the CC50 [20, 37] of the same compound?
A: Its CC50 is over 100 µM.

Q: What about the Activity [21] of the same compound?
A: Its Activity is 23.6%.

Q: What about the Activity [22] of the same compound?
A: The Activity was 19.3%.

Q: What about the GI50 [23] of the same compound?
A: Its GI50 is 0.423 µM.

Q: And the TGI [23]?
A: The TGI was 12.5 µM.

Q: What about the CC50 [23, 37] of the same compound?
A: Its CC50 is 47.4 µM.

Q: And the “fold change (FC)” value [24]?
A: Its value is 3.9.

Q: And the GI50 [25]?
A: The GI50 was 0.738 µM.

Q: And the TGI [25]?
A: The TGI was over 100 µM.

Q: And the CC50 [25, 37]?
A: The CC50 was over 100 µM.

Q: And the Activity [26]?
A: Its Activity is 35.6%.

Q: And the GI50 [27]?
A: The GI50 was 0.501 µM.

Q: And the TGI [27]?
A: Its TGI is 28.9 µM.

Q: What about the CC50 [27, 37] of the same compound?
A: Its CC50 is over 100 µM.

Q: What about the Activity [28] of the same compound?
A: The Activity was 15%.

Q: And the GI50 [29]?
A: Its GI50 is 0.962 µM.

Q: And the TGI [29]?
A: The TGI was 21.5 µM.

Q: What about the CC50 [29, 37] of the same compound?
A: Its CC50 is 80.7 µM.

Q: And the Activity [30]?
A: Its Activity is 6.8%.

Q: And the GI50 [31]?
A: The GI50 was 0.4 µM.

Q: And the TGI [31]?
A: The TGI was 1.68 µM.

Q: And the CC50 [31, 37]?
A: The CC50 was 36.5 µM.

Q: What about the GI50 [32] of the same compound?
A: Its GI50 is 0.398 µM.

Q: What about the Activity [33] of the same compound?
A: Its Activity is “Active”.

Q: What about the Activity [34] of the same compound?
A: Its Activity is “Active”.

Q: What about the Activity [35] of the same compound?
A: The Activity was 30.7%.

Q: And the Activity [36]?
A: Its Activity is “Active”.
